≈ marks a conversion by molar mass, not a printed value.
Columns and labels:
[1] = system: Mycobacterium tuberculosis; assay: Antitubercular activity against Mycobacterium tuberculosis H37Rv after 28 days by agar dilution method; assay type: functional; conditions: 672 h
Procedure, shortened: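 Tenfold serial dilutions were incorporated into Middlebrook 7H11 agar with OADC. The H37Rv inoculum came from fresh 7H11/OADC slants, set to 1 mg/mL wet weight in 0.05% Tween 80 saline and diluted 10^-2 (about 10^7 cfu/mL). 5 µL was spotted per tube and incubated at 37 °C, read at 28 days. MIC was the lowest concentration giving complete growth inhibition, tested in triplicate.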

[2] = system: Mycobacterium tuberculosis; assay: Ratio of MIC for drug to MIC for ethambutol against Mycobacterium tuberculosis H37Rv after 28 days by agar dilution method; assay type: functional

SMILES	MIC [1]	Ratio [2]
C[C@H](c1ccccc1)N1CCC(=O)[C@]2(C1)ON(c1ccccc1)[C@@H](c1ccccc1)[C@H]2c1ccccc1Cl	23.9 µM (≈ 12.5 µg/mL)	–
Cc1ccc([C@@H]2[C@H](c3ccccc3Cl)[C@]3(CN([C@H](C)c4ccccc4)CCC3=O)ON2c2ccccc2)cc1	11.6 µM (≈ 6.25 µg/mL)	–
C[C@H](c1ccccc1)N1CCC(=O)[C@]2(C1)ON=C(c1ccc(Cl)cc1)[C@H]2c1ccccc1Cl	3.25 µM (≈ 1.56 µg/mL)	–
C[C@H](c1ccccc1)N1CCC(=O)[C@]2(C1)ON(c1ccccc1)[C@@H](c1ccccc1)[C@H]2c1ccccc1	25.6 µM (≈ 12.5 µg/mL)	–
Cc1ccc([C@@H]2C(c3ccccc3)=NO[C@]23CN([C@H](C)c2ccccc2)CCC3=O)cc1	14.7 µM (≈ 6.25 µg/mL)	–
C[C@H](c1ccccc1)N1CCC(=O)[C@]2(C1)ON=C(c1ccccc1)[C@H]2c1ccc(Cl)cc1	14.1 µM (≈ 6.25 µg/mL)	–
C[C@H](c1ccccc1)N1CCC(=O)[C@]2(C1)ON=C(c1ccccc1)[C@H]2c1cccc2ccccc12	27.1 µM (≈ 12.5 µg/mL)	–
Cc1ccc([C@@H]2[C@H](c3ccccc3)[C@]3(CN([C@H](C)c4ccccc4)CCC3=O)ON2c2ccccc2)cc1	49.7 µM (≈ 25 µg/mL)	–
C[C@H](c1ccccc1)N1CCC(=O)[C@]2(C1)ON=C(c1ccccc1)[C@H]2c1ccccc1Cl	7.03 µM (≈ 3.13 µg/mL)	–
Cc1ccc([C@@H]2C(c3ccc(Cl)cc3)=NO[C@]23CN([C@H](C)c2ccccc2)CCC3=O)cc1	6.82 µM (≈ 3.13 µg/mL)	–
C[C@H](c1ccccc1)N1CCC(=O)[C@]2(C1)ON=C(c1ccc(Cl)cc1)[C@H]2c1ccc(Cl)cc1	3.25 µM (≈ 1.56 µg/mL)	–
Cc1ccc([C@@H]2[C@H](c3ccccc3)N(c3ccccc3)O[C@]23CN([C@H](C)c2ccccc2)CCC3=O)cc1	12.4 µM (≈ 6.25 µg/mL)	–
C[C@H](c1ccccc1)N1CCC(=O)[C@]2(C1)ON=C(c1ccc(Cl)cc1)[C@H]2c1cccc2ccccc12	25.2 µM (≈ 12.5 µg/mL)	–
Cc1ccc([C@H]2[C@@H](c3ccccc3Cl)[C@@]3(CN([C@H](C)c4ccccc4)CCC3=O)ON2c2ccccc2)cc1	11.6 µM (≈ 6.25 µg/mL)	–
C[C@H](c1ccccc1)N1CCC(=O)[C@@]2(C1)ON(c1ccccc1)[C@H](c1ccccc1)[C@@H]2c1ccccc1Cl	5.98 µM (≈ 3.13 µg/mL)	–
Cc1ccc([C@H]2[C@@H](c3ccccc3)N(c3ccccc3)O[C@@]23CN([C@H](C)c2ccccc2)CCC3=O)cc1	24.9 µM (≈ 12.5 µg/mL)	–

SMILES	MIC [1]	Ratio [2]
NNC(=O)c1ccncc1 [ISONIAZID]	0.36 µM (≈ 0.0494 µg/mL)	–
Cc1ccc([C@H]2N(c3ccccc3)O[C@H](c3ccccc3)[C@@]23CN([C@H](C)c2ccccc2)CCC3=O)cc1	24.9 µM (≈ 12.5 µg/mL)	–
CC[C@@H](CO)NCCN[C@@H](CC)CO [ETHAMBUTOL]	7.64 µM (≈ 1.56 µg/mL)	–
Cc1ccc([C@@H]2[C@H](c3ccc(C)cc3)N(c3ccccc3)O[C@]23CN([C@H](C)c2ccccc2)CCC3=O)cc1	6.06 µM (≈ 3.13 µg/mL)	–
Cc1ccc([C@H]2[C@@H](c3ccccc3)[C@@]3(CN([C@H](C)c4ccccc4)CCC3=O)ON2c2ccccc2)cc1	49.7 µM (≈ 25 µg/mL)	–
C[C@H](c1ccccc1)N1CCC(=O)[C@@]2(C1)ON(c1ccccc1)[C@H](c1ccccc1)[C@@H]2c1ccccc1	25.6 µM (≈ 12.5 µg/mL)	–
C[C@H](c1ccccc1)N1CCC(=O)[C@]2(C1)ON(c1ccccc1)[C@@H](c1ccccc1)[C@H]2c1cccs1	6.33 µM (≈ 3.13 µg/mL)	–
Cc1ccc([C@H]2[C@@H](c3cccs3)[C@@]3(CN([C@H](C)c4ccccc4)CCC3=O)ON2c2ccccc2)cc1	24.6 µM (≈ 12.5 µg/mL)	–
Cc1ccc([C@@H]2[C@H](c3ccc(Cl)cc3)[C@]3(CN([C@H](C)c4ccccc4)CCC3=O)ON2c2ccccc2)cc1	23.3 µM (≈ 12.5 µg/mL)	–
Cc1ccc([C@@H]2[C@H](c3ccc(C)cc3)[C@]3(CN([C@H](C)c4ccccc4)CCC3=O)ON2c2ccccc2)cc1	3.02 µM (≈ 1.56 µg/mL)	2.5
CO[C@H]1/C=C/O[C@@]2(C)Oc3c(C)c(O)c4c(O)c(c(/C=N/N5CCN(C)CC5)c(O)c4c3C2=O)NC(=O)/C(C)=C\C=C\[C@H](C)[C@H](O)[C@@H](C)[C@@H](O)[C@@H](C)[C@H](OC(C)=O)[C@@H]1C [RIFAMPIN]	0.12 µM (≈ 0.0988 µg/mL)	–
C[C@H](c1ccccc1)N1CCC(=O)[C@@]2(C1)ON=C(c1ccc(Cl)cc1)[C@H]2c1ccccc1	14.1 µM (≈ 6.25 µg/mL)	–
C[C@H](c1ccccc1)N1CCC(=O)[C@@]2(C1)[C@@H](c1ccccc1)ON(c1ccccc1)[C@@H]2c1ccccc1	25.6 µM (≈ 12.5 µg/mL)	–
Cc1ccc([C@H]2[C@@H](c3ccc(Cl)cc3)[C@@]3(CN([C@H](C)c4ccccc4)CCC3=O)ON2c2ccccc2)cc1	11.6 µM (≈ 6.25 µg/mL)	–
C[C@H](c1ccccc1)N1CCC(=O)[C@]2(C1)ON=C(c1ccccc1)[C@H]2c1ccccc1	60.9 µM (≈ 25 µg/mL)	–

From ChEMBL document CHEMBL1154648, “1,3-Dipolar cycloaddition of C-aryl-N-phenylnitrones to (R)-1-(1-phenylethyl)-3-[(E)-arylmethylidene]tetrahydro-4(1H)-pyridinones: synthesis and antimycobacterial evaluation of enantiomerically pure spiroisoxazolidines” (2010)
